Assay results reported in ChEMBL document CHEMBL1121853, “New antiarrhythmic agents. 7. 2,3-Diaminopropionanilides” (J Med Chem, 1981).

Tests used:
Mus musculus [1] = species: Mus musculus; experiment: Effective dose of compound that evoked CNS toxicity in mice in the form of ataxia; assay type: functional
Procedure, shortened: (§1)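 Mice dosed subcutaneously, groups of 10. Over a 20-min period they were watched for ataxia, convulsions, loss of righting reflex or death, then each was placed in chloroform-vapor-saturated air until respiration ceased. ED50 with 95% Fieller limits for protection against tachycardia, ataxia and convulsions, calculated by Berkson's logit chi-square method.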

Mus musculus [2] = species: Mus musculus; experiment: Effective dose of compound that evoked CNS toxicity in mice in the form of convulsions; assay type: functional; procedure, shortened: as §1
Mus musculus [3] = species: Mus musculus; experiment: Effective dose of compound that protects mice against chloroform induced tachycardia; assay type: functional; procedure, shortened: as §1
Rattus norvegicus [4] = experiment: Anesthetic activity of compound (0.25%) was evaluated by duration of sciatic nerve block; assay type: functional
Procedure, shortened: (§2)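 Rat sciatic nerve block: 0.2 mL of test solution (concentration as base, with 1:100 000 epinephrine) injected into the mid-thigh around the sciatic nerve trunk, both hind limbs. Five rats per concentration, so up to 10 blocks. Animals examined at frequent intervals for onset of and recovery from motor block. Duration given as mean ± standard deviation.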

[5] = Lethal dose of compound evaluated by administering intraperitoneally to female CRCD mice; assay type: toxicity, organism-based; conditions: mouse, in vivo, ip
Procedure, shortened: (§3)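 Female CRCD mice (20–25 g), in groups, given compound dissolved in isotonic saline or distilled water, either by tail-vein (iv) or intraperitoneal injection. Doses expressed as base. LD50 and 95% confidence limits calculated by the minimum logit chi-square method.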

Rattus norvegicus [6] = experiment: Anesthetic activity of compound (1.0%) was evaluated by duration of sciatic nerve block; assay type: functional; procedure, shortened: as §2
Rattus norvegicus [7] = experiment: Anesthetic activity of compound (0.125%) was evaluated by duration of sciatic nerve block; assay type: functional; procedure, shortened: as §2
Rattus norvegicus [8] = experiment: Anesthetic activity of compound (0.5%) was evaluated by duration of sciatic nerve block; assay type: functional; procedure, shortened: as §2
Rattus norvegicus [9] = experiment: Anesthetic activity of compound (2.0%) was evaluated by duration of sciatic nerve block
Mus musculus [10] = experiment: CNS toxicity expressed as percent of ataxia evoked in mice at a dose of 50.1 mg/kg; assay type: functional
[11] = Lethal dose of compound evaluated by administering intravenously to female CRCD mice; assay type: toxicity, organism-based; conditions: mouse, in vivo, iv; procedure, shortened: as §3
Mus musculus [12] = experiment: CNS toxicity expressed as percent of convulsions evoked in mice at a dose of 200 mg/kg; Inactive; assay type: functional
Mus musculus [13] = experiment: CNS toxicity expressed as percent of ataxia evoked in mice at a dose of 200 mg/kg; Inactive; assay type: functional
Mus musculus [14] = experiment: Percent protection against chloroform induced tachycardia in mice at 200 mg/kg; Inactive; assay type: functional
Mus musculus [15] = experiment: Percent protection against chloroform induced tachycardia in mice at 100 mg/kg; assay type: functional
Mus musculus [16] = experiment: CNS toxicity expressed as percent of ataxia evoked in mice at a dose of 100 mg/kg; assay type: functional
Mus musculus [17] = experiment: CNS toxicity expressed as percent of convulsions evoked in mice at a dose of 100 mg/kg; assay type: functional
Mus musculus [18] = experiment: CNS toxicity expressed as percent of convulsions evoked in mice at a dose of 79.4 mg/kg; Inactive; assay type: functional
Mus musculus [19] = experiment: CNS toxicity expressed as percent of ataxia evoked in mice at a dose of 79.4 mg/kg; assay type: functional
Mus musculus [20] = experiment: Percent protection against chloroform induced tachycardia in mice at 79.4 mg/kg; Inactive; assay type: functional
Mus musculus [21] = experiment: CNS toxicity expressed as percent of convulsions evoked in mice at a dose of 631 mg/kg; assay type: functional
Mus musculus [22] = experiment: Percent protection against chloroform induced tachycardia n mice at 631 mg/kg; Inactive; assay type: functional
Mus musculus [23] = experiment: Percent death against chloroform induced tachycardia in mice at 631 mg/kg; assay type: functional
Procedure, shortened: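 Mice in groups of 10, dosed subcutaneously, then watched for 20 min for ataxia, convulsions, loss of righting reflex or death. Survivors were placed individually in chloroform-vapour-saturated air until respiration ceased. Percent of animals dead at the single dose was recorded alongside protection, ataxia and convulsion counts.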

Mus musculus [24] = experiment: CNS toxicity expressed as percent of ataxia evoked in mice at a dose of 631 mg/kg; assay type: functional
Mus musculus [25] = experiment: Percent protection against chloroform induced tachycardia in mice at 398 mg/kg; assay type: functional
Rattus norvegicus [26] = experiment: Anesthetic activity of compound (0.125%) was evaluated by duration of sciatic nerve block; NB= no blocks (0/10); assay type: functional, organism-based; procedure, shortened: as §2
Rattus norvegicus [27] = experiment: Anesthetic activity of compound (0.25%) was evaluated by duration of sciatic nerve block; NB= no blocks (0/10); assay type: functional, organism-based; procedure, shortened: as §2
Mus musculus [28] = experiment: Percent protection against chloroform induced tachycardia in mice at 15.8 mg/kg; Inactive; assay type: functional
Mus musculus [29] = experiment: CNS toxicity expressed as percent of ataxia evoked in mice at a dose of 10 mg/kg; assay type: functional

| SMILES | ED50 (Mus musculus [1]) [mg/kg] | ED50 (Mus musculus [2]) [mg/kg] | ED50 (Mus musculus [3]) [mg/kg] | Duration (Rattus norvegicus [4]) [min] | LD50 [5] [mg/kg] | Duration (Rattus norvegicus [6]) [min] | Duration (Rattus norvegicus [7]) [min] | Duration (Rattus norvegicus [8]) [min] | further results |
| --- | --- | --- | --- | --- | --- | --- | --- | --- | --- |
| Cc1cccc(C)c1NC(=O)C(CN(C)C)N(C)C (centres undefined) | 16 | 23 | 17 |  |  |  |  |  |  |
| CCN(CC)CC(C(=O)Nc1cc(C)ccc1OC)N(CC)CC (centres undefined) | 96 | 137 | 106 | 125 | 81 | 273 | 94 | 166 |  |
| CCOc1ccccc1NC(=O)C(CN(C)CC)N(C)CC (centres undefined) |  |  |  | 105 | 94 | 189 | 78 | 136 |  |
| CCN(CC)CC(C(=O)Nc1ccccc1OC)N(CC)CC (centres undefined) |  | 65 | 81 | 91 | 70 | 178 |  | 66 | Duration (Rattus norvegicus [9]): 184 min; Ataxia (Mus musculus [10]): 40% |
| CCCN(CC)CC(C(=O)Nc1ccccc1OC)N(CC)CCC (centres undefined) |  |  |  | 116 |  |  | 80 | 260 | LD50 [11]: 11 mg/kg |
| Cc1cccc(C)c1NC(=O)C1CNCCN1 (centres undefined) |  |  |  |  |  |  |  |  | Convulsions (Mus musculus [12]): 0%; Ataxia (Mus musculus [13]): 0%; Protection (Mus musculus [14]): 10% |
| CCCN(CC)C(CC)C(=O)Nc1c(C)cccc1C (centres undefined) [ETIDOCAINE] |  |  |  | 222 | 56 |  | 156 | 279 | LD50 [11]: 7 mg/kg |
| CCN(CC)CC(C(=O)Nc1cccc(OC)c1)N(CC)CC (centres undefined) |  |  |  | 87 |  | 145 | 77 | 100 | Duration (Rattus norvegicus [9]): 265 min; Protection (Mus musculus [15]): 60%; Ataxia (Mus musculus [16]): 0%; Convulsions (Mus musculus [17]): 0%; LD50 [11]: 20 mg/kg |
| Cc1cccc(C)c1NC(=O)C(CN(C)C(C)C)N(C)C(C)C (centres undefined) | 6 | 9.3 | 6.1 |  |  |  |  |  |  |
| COCCN(C)CC(C(=O)Nc1c(C)cccc1C)N(C)CCOC (centres undefined) | 4.3 | 5.1 | 2.6 |  |  |  |  |  |  |
| Cc1cccc(C)c1NC(=O)C(CN1CCCC1)N1CCCC1 (centres undefined) | 12 | 12 | 14 |  |  |  |  |  |  |
| Cc1cccc(C)c1NC(=O)C(CN1CCOCC1)N1CCOCC1 (centres undefined) |  |  |  | 72 |  | 138 | 72 | 102 | Convulsions (Mus musculus [18]): 0%; Ataxia (Mus musculus [19]): 100%; Duration (Rattus norvegicus [9]): 193 min; Protection (Mus musculus [20]): 10% |
| CCN(CC)CC(C(=O)Nc1ccc(OC)cc1C)N(CC)CC (centres undefined) |  |  |  | 151 | 102 | 150 | 162 | 157 | Duration (Rattus norvegicus [9]): 184 min |
| C#CCN(C)CC(C(=O)Nc1c(C)cccc1C)N(C)CC#C (centres undefined) |  |  |  |  |  |  |  |  | Convulsions (Mus musculus [21]): 40%; Protection (Mus musculus [22]): 0%; Death (Mus musculus [23]): 40%; Ataxia (Mus musculus [24]): 40% |
| CCN(CC)CCC(=O)Nc1c(C)cccc1C | 52 |  | 69 | 110 |  | 184 |  | 146 |  |
| Cc1cccc(C)c1NC(=O)C(C)N (centres undefined) [TOCAINIDE] | 146 |  | 250 |  |  | 79 |  | 44 | LD50 [11]: 94 mg/kg |
| CCN(CC)CC(=O)Nc1c(C)cccc1C [LIDOCAINE] | 42 |  | 61 | 102 |  | 162 |  | 123 |  |
| CCOc1ccc(NC(=O)C(CN(C)C)N(C)C)cc1OCC (centres undefined) | 199 | 317 |  |  |  | 133 |  | 83 | Protection (Mus musculus [25]): 50%; Duration (Rattus norvegicus [26]): No blocks; Duration (Rattus norvegicus [9]): 147 min; Duration (Rattus norvegicus [27]): No blocks |
| CCOc1ccccc1NC(=O)C(CN(CC)CC)N(CC)CC (centres undefined) |  |  |  | 138 | 81 |  | 140 | 176 |  |
| C=CCN(C)CC(C(=O)Nc1c(C)cccc1C)N(C)CC=C (centres undefined) | 13 | 17 |  |  |  |  |  |  | Protection (Mus musculus [28]): 30% |
| CCCN(CC)CC(C(=O)Nc1ccc(OC)cc1C)N(CC)CCC (centres undefined) |  |  |  | 107 | 66 |  | 96 | 227 |  |
| CCN(C)CC(C(=O)Nc1c(C)cccc1C)N(C)CC (centres undefined) |  | 12 | 13 |  |  |  |  |  | Ataxia (Mus musculus [29]): 100% |
